Active and inactive are the calls of the source. No cut-off for these calls is given here. A value given as a limit tells only on which side of the number the result lay.

In data set [1] the test system is Klebsiella pneumoniae. Briefly: Antibacterial activity against multidrug-resistant Klebsiella pneumoniae ATCC 700603 after 18 hrs by polystyrene 96-well plate-based method. The class given is functional. An outline of the steps:
(§1)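 Strains grown in cation-adjusted Mueller Hinton broth at 37 °C for 12 h, diluted 40-fold and regrown 1.5–3 h to mid-log. Inoculum was 5×10^5 CFU/mL in 12-point dose response, in non-binding surface or polystyrene plates, in duplicate. Plates stood at 37 °C for 18 h. MIC was read by OD600.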

Data set [2] concerns Acinetobacter baumannii. As to the kind of experiment: Antibacterial activity against Acinetobacter baumannii ATCC 19606 after 18 hrs by non-binding surface 96-well plate-based method. The class given is functional. In a few lines:
as §1

In data set [3] the test system is Acinetobacter baumannii. As to the kind of experiment: Antibacterial activity against Acinetobacter baumannii ATCC 19606 after 18 hrs by polystyrene 96-well plate-based method. In kind it is functional. An outline of the steps:
(§2)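 Cultured in cation-adjusted Mueller Hinton broth at 37 °C for 12 h, diluted 40-fold and grown 1.5–3 h to mid-log. Seeded at 5×10^5 CFU/mL over a 12-point dose response in non-binding surface and polystyrene 96-well plates, duplicates (n=2). Incubated static at 37 °C for 18 h. MIC read from OD600 light scattering; colistin and vancomycin as standards.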

Data set [4] concerns Escherichia coli. As to the kind of experiment: Antibacterial activity against Escherichia coli ATCC 25922 after 18 hrs by polystyrene 96-well plate-based method. The class given is functional. An outline of the steps: as §1
The test system of data set [5] is Escherichia coli. As to the kind of experiment: Antibacterial activity against Escherichia coli ATCC 25922 after 18 hrs by non-binding surface 96-well plate-based method. In kind it is functional. An outline of the steps:
as §2

In data set [6] the test system is Klebsiella pneumoniae. As to the kind of experiment: Antibacterial activity against multidrug-resistant Klebsiella pneumoniae ATCC 700603 after 18 hrs by non-binding surface 96-well plate-based method. In kind it is functional. An outline of the steps: as §1
For data set [7], the system named is Staphylococcus aureus. Briefly: Antibacterial activity against methicillin-resistant Staphylococcus aureus ATCC 43300 after 18 hrs by polystyrene 96-well plate-based method. The class given is functional. An outline of the steps:
as §1

In data set [8] the test system is Staphylococcus aureus. Briefly: Antibacterial activity against methicillin-resistant Staphylococcus aureus ATCC 43300 after 18 hrs by non-binding surface 96-well plate-based method. In kind it is functional. In a few lines:
as §1

Data set [9] in a line: Hemolytic activity against human RBC at 6.25 uM after 1 hr by Drabkin's assay relative to control. In kind it is ADME, cell-based, Erythrocyte. As to conditions: human red blood cells (erythrocytes), read-out: Activity.
A short description of data set [10]: Hemolytic activity against human RBC at 25 uM after 1 hr by Drabkin's assay relative to control. In kind it is ADME, cell-based, Erythrocyte. As to conditions: human red blood cells (erythrocytes), read-out: Activity.
The test system of another data set is Pseudomonas aeruginosa. As to the kind of experiment: Growth inhibition of Pseudomonas aeruginosa ATCC 27853 at 32 ug/ml after 18 hrs. In kind it is functional. The conditions noted are these: ATCC 27853, 18 h, read-out: GI. In a few lines: (§3)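 Mid-log cultures were prepared as above and seeded at 5×10^5 CFU/mL with compound at a final 32 μg/mL, then held static at 37 °C for 18 h. Growth was read as OD600. Percent inhibition was calculated against media-only and bacteria-only controls on the same plate.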

A short description of data set [11]: Hemolytic activity against human RBC at 1.56 uM after 1 hr by Drabkin's assay relative to control. The class given is ADME, cell-based, Erythrocyte. The conditions noted are these: human red blood cells (erythrocytes), read-out: Activity.
Data set [12] can be described thus: Hemolytic activity against human RBC at 3.125 uM after 1 hr by Drabkin's assay relative to control. In kind it is ADME, cell-based, Erythrocyte. As to conditions: human red blood cells (erythrocytes), read-out: Activity.
Another data set concerns Candida albicans. Briefly: Growth inhibition of Candida albicans ATCC 90028 at 32 ug/ml after 24 hrs by OD530 light-scattering microspectrophotometric method. The conditions noted are these: ATCC 90028, 24 h, read-out: GI.
Data set [13] is described as follows: Hemolytic activity against human RBC at 12.5 uM after 1 hr by Drabkin's assay relative to control. In kind it is ADME, cell-based, Erythrocyte. The conditions noted are these: human red blood cells (erythrocytes), read-out: Activity.
Data set [14] relates to Escherichia coli. Briefly: Growth inhibition of Escherichia coli ATCC 25922 at 32 ug/ml after 18 hrs. As to conditions: ATCC 25922, 18 h, read-out: GI. In kind it is functional. An outline of the steps: as §3
Data set [15] relates to Staphylococcus aureus. Briefly: Growth inhibition of methicillin-resistant Staphylococcus aureus ATCC 43300 at 32 ug/ml after 18 hrs. The class given is functional. The conditions noted are these: ATCC 43300, 18 h, read-out: GI. An outline of the steps:
(§4)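 Mid-log cultures in cation-adjusted Mueller Hinton broth were added at 5×10^5 CFU/mL to wells at a final compound concentration of 32 μg/mL. Plates stood at 37 °C for 18 h. Growth was read by OD600, and % inhibition was computed against media-only and untreated-bacteria controls.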

For the next data set, the system named is Cryptococcus neoformans. As to the kind of experiment: Growth inhibition of Cryptococcus neoformans H99 ATCC 208821 at 32 ug/ml after 24 hrs by resazurin dye-based microspectrophotometric assay. As to conditions: var. grubii H99 ATCC 208821, 24 h, read-out: GI. The class given is functional. In a few lines: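 Yeasts were grown 3 days on YPD agar at 30 °C, suspended from five colonies and diluted in YNB broth to a final 2.5×10^3 CFU/mL. Compound at a final 32 μg/mL; incubated 24 h at 35 °C without shaking. C. albicans was read at OD530. C. neoformans was read as OD600–570 after resazurin (0.001% final) and a further 2 h at 35 °C. Fluconazole was the standard.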
(In general: The colour change of resazurin is a common sign of viable cells or microbes.)

The next data set relates to Erythrocyte. As to the kind of experiment: Hemolytic activity against human RBC after 1 hr by Drabkin's assay. In kind it is ADME, cell-based.
Data set [16] is described as follows: Induction of pore formation in DOPC vesicles at 20 uM after 3 hrs by carboxyfluorescein dye leakage assay. As to conditions: in the assay text read “after 3 mins” for “after 3 hrs”. An outline of the steps: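 POPC or DOPC liposomes were hydrated in 10 mM HEPES, 100 mM KCl, pH 7.4, containing 50 mM carboxyfluorescein. Size was checked by dynamic light scattering, and vesicles were used at 2.2×10^10 per mL. Peptide at 20 μM was equilibrated with vesicles for 3 min, and dye leakage was measured.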

The subject of data set [17] is Klebsiella pneumoniae. As to the kind of experiment: Growth inhibition of multidrug-resistant Klebsiella pneumoniae ATCC 700603 at 32 ug/ml after 18 hrs. The class given is functional. The conditions noted are these: ATCC 700603, 18 h, read-out: GI. An outline of the steps: as §4
Data set [18] can be described thus: Hemolytic activity against human RBC at 0.78 uM after 1 hr by Drabkin's assay relative to control. The conditions noted are these: human red blood cells (erythrocytes), read-out: Activity. In kind it is ADME, cell-based, Erythrocyte.
A short description of data set [19]: Hemolytic activity against human RBC at 50 uM after 1 hr by Drabkin's assay relative to control. The class given is ADME, cell-based, Erythrocyte. As to conditions: human red blood cells (erythrocytes), read-out: Activity.
The nature of data set [20]: Hemolytic activity against human RBC at 0.39 uM after 1 hr by Drabkin's assay relative to control. In kind it is ADME, cell-based, Erythrocyte. As to conditions: human red blood cells (erythrocytes), read-out: Activity.
In data set [21] the test system is Acinetobacter baumannii. As to the kind of experiment: Growth inhibition of Acinetobacter baumannii ATCC 19606 at 32 ug/ml after 18 hrs. In kind it is functional. As to conditions: ATCC 19606 = CIP 70.34 = JCM 6841, 18 h, read-out: GI. In a few lines: as §3
The target in another data set is Lipid bilayer. Briefly: Binding affinity to POPC vesicles by surface plasmon resonance spectroscopy. An outline of the steps: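 SPR on a dextran chip carrying immobilized POPC liposomes, with running buffer of 10 mM HEPES and 100 mM KCl at pH 7.4. Peptides in PBS were flowed at 25 μL/min at 10–1000 μM, with reference-subtracted response units. KD and Rmax were fitted from maximum response versus concentration. Regeneration used 20 mM CHAPS followed by fresh liposomes.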

Where [22] appears, read: ATCC 19606 = CIP 70.34 = JCM 6841, 18 h.
Setting [23] is: ATCC 19606 = CIP 70.34 = JCM 6841.

What is called MIC is the lowest concentration that inhibits growth of the organism. On to `CN[C@H](CC(C)C)C(=O)N[C@H]1C(=O)N[C@@H](CC(N)=O)C(=O)N[C@H]2C(=O)N[C@H]3C(=O)N[C@H](C(=O)N[C@H](C(=O)O)c4cc(O)cc(O)c4-c4cc3ccc4O)[C@H](O)c3ccc(c(Cl)c3)Oc3cc2cc(c3O[C@@H]2O[C@H](CO)[C@@H](O)[C@H](O)[C@H]2O[C@H]2C[C@](C)(N)[C@H](O)[C@H](C)O2)Oc2ccc(cc2Cl)[C@H]1O` [VANCOMYCIN], for which the MIC was more than 32 µg/mL in the data set with Klebsiella pneumoniae [1] (ATCC 700603, 18 h); more than 32 µg/mL against Acinetobacter baumannii [2] (setting [22]); more than 32 µg/mL in the data set on Acinetobacter baumannii [3] (setting [22]); more than 32 µg/mL against Escherichia coli [4] (ATCC 25922, 18 h); more than 32 µg/mL against Escherichia coli [5] (ATCC 25922, 18 h); more than 32 µg/mL in the data set with Klebsiella pneumoniae [6] (ATCC 700603, 18 h).

For the compound COLISTIN, the MIC in the data set with Klebsiella pneumoniae [1] is 0.25 µg/mL; in the data set on Acinetobacter baumannii [2] (setting [23]), 0.06 to 0.125 µg/mL; in the data set on Staphylococcus aureus [7] it was more than 32 µg/mL; in the data set with Acinetobacter baumannii [3] (setting [23]) it was 1 µg/mL; against Staphylococcus aureus [8], more than 32 µg/mL; against Escherichia coli [4], 0.125 µg/mL. Besides, the MIC against Escherichia coli [5] was 0.016 µg/mL; with Klebsiella pneumoniae [6] it was 0.06 µg/mL.

By Kd is commonly meant the concentration at which binding is half-saturated. Read a low Kd as higher affinity. As for `CC(C)(C)OC(=O)N1CCC[C@H]1C(=O)N1CCCN1C(=O)N1CCC[C@H]1C(=O)N1CCCN1C(=O)N1CCC[C@H]1C(=O)N1CCCN1C(=O)N1CCC[C@H]1C(=O)N1CCCN1C(=O)N1CCC[C@H]1C(=O)N1CCCN1C(=O)N1CCC[C@H]1C(=O)N1CCCN1C(=O)N1CCC[C@H]1C(=O)N1CCCN1C(=O)N1CCC[C@H]1C(=O)N1CCCN1C(=O)OCc1ccccc1`, the hemolysis at 1 h, 6.25 µM in data set [9] is -0.11%. Besides, in data set [10], the hemolysis at 1 h, 25 µM was -0.23%. Moreover, the inhibition of growth at 32 µg/mL with Pseudomonas aeruginosa was -8.18%; in the data set on Candida albicans, 2.92%; with Escherichia coli [14] it was 5.27%; with Staphylococcus aureus [15], 20.7%; in the data set with Cryptococcus neoformans, -3.43%; in the data set with Klebsiella pneumoniae [17] it was 5.27%. For the same compound, the inhibition of growth at 32 µg/mL in the data set on Acinetobacter baumannii [21] came to 17.8%. The hemolysis at 1 h, 1.56 µM in data set [11] is -0.04%. Further, the hemolysis at 1 h, 3.125 µM in [12] was 0.02%. Besides, the hemolysis at 1 h, 12.5 µM in [13] was -0.17%. The Activity entry in the data set on Erythrocyte was “Dose-dependent effect”. For the same compound, in [16], the outcome was inactive. Also, the hemolysis at 1 h, 0.78 µM in data set [18] was determined as 0.15%. Moreover, the hemolysis at 1 h, 50 µM in data set [19] was -0.42%. The hemolysis at 1 h, 0.39 µM in data set [20] was -0.04%. The compound further displayed a Kd at Lipid bilayer of 440 µM. In addition, the Rmax with Lipid bilayer was 632.

For the origin of these results see ChEMBL document CHEMBL4196059, “Design, synthesis, and biological evaluation of stable β6.3-Helices: Discovery of non-hemolytic antibacterial peptides” (Eur J Med Chem, 2018).
